# Measurements from ChEMBL document CHEMBL1129462, “Synthesis and angiotensin II receptor antagonistic activities of benzimidazole derivatives bearing acidic heterocycles as novel tetrazole bioisosteres” (J Med Chem, 1996).
# Experiments:
# [1] = Inhibition of specific binding of [125I]angiotensin II (0.2 nM) to angiotensin II receptor in bovine adrenal cortex; assay type: tissue-based, Bos taurus
# [2] = target: T1, Angiotensin II receptor (Rattus norvegicus) (UniProt P29089+P25095+P35351); assay: Percent inhibition of angiotensin II (0.1 ug/kg iv) -induced pressor response 7 hr after administration of test compounds (1 mg/kg po) in conscious male Sprague-Dawley rats; assay type: functional, organism-based
# How it was run: (§1)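 Conscious male Sprague-Dawley rats were given the test compound at 1 mg/kg orally. They were then challenged with AII at 0.1 μg/kg iv. The AII-induced pressor response was measured 3 and 7 h after dosing and expressed as percent inhibition.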
# [3] = target: T1, Angiotensin II receptor (Rattus norvegicus); assay: Percent inhibition of angiotensin II (0.1 ug/kg iv) -induced pressor response 3h after administration of test compounds (1 mg/kg po) in conscious male Sprague-Dawley rats; assay type: functional, organism-based; how it was run: as §1
# [4] = Bioavailability; assay type: ADME, organism-based; conditions: eutheria, in vivo; read-out: BA
# [5] = pka value was determined; assay type: physicochemical
# How it was run: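 pKa of the acidic group was estimated from the corresponding methyl ester. Titration was potentiometric with standardized 0.1 N NaOH in DMSO–H2O (2:3) at 26 °C.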
# [6] = system: Rattus norvegicus; assay: Percent inhibition of AII (0.1 ug/kg iv) -induced pressor response at 3 hr after administration of test compounds (0.1 mg/kg po) in conscious male Sprague-Dawley rats.
# [7] = system: Rattus norvegicus; assay: Percent inhibition of AII-induced pressor response 7 hr after administration of test compounds (1 mg/kg po) in conscious male Sprague-Dawley rats.
# [8] = system: Rattus norvegicus; assay: Percent inhibition of AII ([…]) -induced pressor response 7 hr after administration of test compounds (1 mg/kg po) in conscious male Sprague-Dawley rats.; assay type: functional
# [9] = system: Rattus norvegicus; assay: Percent inhibition of AII (0.1 ug/kg iv) -induced pressor response at 7 hr after administration of test compounds (0.1 mg/kg po) in conscious male Sprague-Dawley rats.; assay type: functional; conditions: in the assay text read “3 hr” for “7 hr”
# How it was run: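 In conscious male Sprague-Dawley rats, the oral test dose was 0.1 mg/kg. The pressor response to an AII challenge (0.1 μg/kg iv) was recorded after dosing, and percent inhibition was calculated.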
# [10] = Partition coefficient (logP); assay type: physicochemical; conditions: octanol/water
IC50 [1] [nM],inhibition [2] [%],inhibition [3] [%],Compound,further results
69,100,100,CCc1nc2cccc(C(=O)O)c2n1Cc1ccc(-c2ccccc2-c2nsc(O)n2)cc1,
900,,,CCCCc1nc2cccc(C(=O)OC)c2n1Cc1ccc(-c2ccccc2-c2noc(O)n2)cc1,
150,,,CCCCc1nc(Cl)c(CO)n1Cc1ccc(-c2ccccc2-c2nnn[nH]2)cc1 [LOSARTAN],
1000,91,100,CSc1nc2cccc(C(=O)O)c2n1Cc1ccc(-c2ccccc2-c2noc(S)n2)cc1,
420,,100,CCOc1nc2cccc(C(=O)O)c2n1Cc1ccc(-c2ccccc2-c2noc(=O)[nH]2)cc1 [AZILSARTAN],bioavailability [4]: 20%; pKa [5]: 6.1; Inhibition [6]: 75%
> 1000,,63,CCCCc1nc2cccc(C(=O)OC)c2n1Cc1ccc(-c2ccccc2C2=NOS(=O)N2)cc1 (stereo unspecified),Inhibition [7]: 22%
460,,35,CCOc1nc2cccc(C(=O)OC)c2n1Cc1ccc(-c2ccccc2C2=NOS(=O)N2)cc1 (stereo unspecified),Inhibition [8]: 29%
> 1000,100,100,CCCSc1nc2cccc(C(=O)O)c2n1Cc1ccc(-c2ccccc2-c2nsc(O)n2)cc1,
> 1000,,84,CCCCc1nc2cccc(C(=O)OC)c2n1Cc1ccc(-c2ccccc2-c2noc(S)n2)cc1,Inhibition [6]: 7%
920,100,83,CCCOc1nc2cccc(C(=O)O)c2n1Cc1ccc(-c2ccccc2-c2nsc(O)n2)cc1,
440,100,100,CCOc1nc2cccc(C(=O)OC)c2n1Cc1ccc(-c2ccccc2-c2noc(O)n2)cc1,
110,,,CCOc1nc2cccc(C(=O)O)c2n1Cc1ccc(-c2ccccc2-c2nnn[nH]2)cc1,bioavailability [4]: 5%; pKa [5]: 5.3
720,,92,CCCCc1nc2cccc(C(=O)O)c2n1Cc1ccc(-c2ccccc2-c2nsc(O)n2)cc1,Inhibition [9]: 19%
760,,82,CCCCc1nc2cccc(C(=O)O)c2n1Cc1ccc(-c2ccccc2-c2noc(S)n2)cc1,Inhibition [9]: 19%
> 1000,93,83,CCOc1nc2cccc(C(=O)OC)c2n1Cc1ccc(-c2ccccc2-c2noc(S)n2)cc1,
66,,,CCOc1nc2cccc(C(=O)OC)c2n1Cc1ccc(-c2ccccc2-c2nn[nH]n2)cc1,
690,100,100,CCSc1nc2cccc(C(=O)O)c2n1Cc1ccc(-c2ccccc2-c2noc(S)n2)cc1,

IC50 [1] [nM],inhibition [2] [%],inhibition [3] [%],Compound,further results
320,,,CCCCc1nc2cccc(C(=O)OC)c2n1Cc1ccc(-c2ccccc2-c2nn[nH]n2)cc1,
540,29,32,CNc1nc2cccc(C(=O)O)c2n1Cc1ccc(-c2ccccc2-c2nsc(O)n2)cc1,
340,89,91,CCc1nc2cccc(C(=O)O)c2n1Cc1ccc(-c2ccccc2-c2noc(S)n2)cc1,
130,71,70,CCNc1nc2cccc(C(=O)O)c2n1Cc1ccc(-c2ccccc2-c2nsc(O)n2)cc1,
620,64,68,CCCCc1nc2cccc(C(=O)O)c2n1Cc1ccc(-c2ccccc2-c2noc(O)n2)cc1,
250,,100,CCOc1nc2cccc(C(=O)O)c2n1Cc1ccc(-c2ccccc2-c2nsc(O)n2)cc1,bioavailability [4]: 51%; logP [10]: 1.58; pKa [5]: 6.6; Inhibition [9]: 100%
> 1000,50,57,Cc1nc2cccc(C(=O)O)c2n1Cc1ccc(-c2ccccc2-c2noc(S)n2)cc1,
390,94,96,CCCc1nc2cccc(C(=O)O)c2n1Cc1ccc(-c2ccccc2-c2noc(S)n2)cc1,
970,71,80,Cc1nc2cccc(C(=O)O)c2n1Cc1ccc(-c2ccccc2-c2nsc(O)n2)cc1,
750,100,100,CCOc1nc2cccc(C(=O)OC)c2n1Cc1ccc(-c2ccccc2-c2nsc(O)n2)cc1,
360,100,100,CCCc1nc2cccc(C(=O)O)c2n1Cc1ccc(-c2ccccc2-c2nsc(O)n2)cc1,
,91,88,COc1nc2cccc(C(=O)O)c2n1Cc1ccc(-c2ccccc2-c2nsc(O)n2)cc1,
550,,,CCCCc1nc2cccc(C(=O)O)c2n1Cc1ccc(-c2ccccc2-c2nn[nH]n2)cc1,
500,100,100,CSc1nc2cccc(C(=O)O)c2n1Cc1ccc(-c2ccccc2-c2nsc(O)n2)cc1,
> 1000,,87,CCCCc1nc2cccc(C(=O)OC)c2n1Cc1ccc(-c2ccccc2-c2nsc(O)n2)cc1,Inhibition [9]: 10%
> 1000,100,100,CCCSc1nc2cccc(C(=O)O)c2n1Cc1ccc(-c2ccccc2-c2noc(S)n2)cc1,
470,100,100,CCSc1nc2cccc(C(=O)O)c2n1Cc1ccc(-c2ccccc2-c2nsc(O)n2)cc1,
